Assay outcomes as filed in PubChem BioAssay.
Calpain2 inh – blocks pig calpain II enzyme activity | inhibition, % at 16 µM | hit rate 0.37% among 220,000 | purified calpain II, fluorogenic peptide substrate, 30 min;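 active means inhibition above about 50%, limit read from the data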
WT yeast gro inh – growth inhibition of WT yeast, mitochondrial fusion screen. mitochondrial fusion phenotypic screen, WT strain. inhibition, % at 10 µM. hit rate 2.1% among 190,000; in the data active means inhibition above about 58%; tested in S. cerevisiae
Rad51 HR inh – blocks human Rad51 in homologous recombination; hit rate 0.085% among 200,000; Q06609; hRad51 DNA strand exchange, fluorescence dequenching; inhibition, % at 10 µM;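 active means inhibition above 40% at the single screening dose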
Target sequence (Q06609 whole entry, looked up): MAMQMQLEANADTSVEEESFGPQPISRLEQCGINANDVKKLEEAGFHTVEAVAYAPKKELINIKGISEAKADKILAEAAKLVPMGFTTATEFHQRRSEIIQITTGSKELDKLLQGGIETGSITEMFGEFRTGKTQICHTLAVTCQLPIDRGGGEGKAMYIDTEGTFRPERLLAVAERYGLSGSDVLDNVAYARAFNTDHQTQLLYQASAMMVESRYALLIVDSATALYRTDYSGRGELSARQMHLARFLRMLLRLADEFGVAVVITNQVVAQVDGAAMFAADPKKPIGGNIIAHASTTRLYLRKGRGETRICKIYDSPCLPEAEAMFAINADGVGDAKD
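Test system: preformed human Rad51 ssDNA filaments; also added: Donor/quencher-labelled 47-bp dsDNA substrate; doses: 10 µM final, single point; times: 37 °C 15-min filament assembly, 30-min compound preincubation, 15-min exchange; detection: FRET fluorescence dequenching, excitation 485 nm, emission 520 nm; read-out basis: Fluorescence-based percent inhibition, control- and blank-normalised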
PMI activator – activators of human phosphomannose isomerase; AID 1214; purified human PMI, coupled resazurin fluorescence, 20 min; hits give high values; 1 = vehicle control, 0 substrate-free wells; activation factor at 20 µM; P34949; hit rate 0.005% among 190,000;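 active means activation factor of 2 or more at 20 µM, relative to plate controls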
Lmaj promast – inhibitors of Leishmania major promastigote growth; Leishmania major promastigotes, resazurin fluorescence viability; inhibition, % at 10 µM; AID 1063; hit rate 9% among 200,000; in the data active means inhibition above about 50%;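 further: promastigotes grown with compound for 44 hours at 28 °C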
PMI act hi M6P – activators of human phosphomannose isomerase at near-saturating mannose 6-phosphate. P34949. coupled PMI enzyme assay, resazurin fluorescence, 20 min; hits give high values; 1 = untreated enzyme, 0 = substrate-free blank. activation factor at 20 µM. hit rate 0.34% among 190,000. AID 1216;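 active means activation factor of 2 or more at 20 µM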
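Test system: Human PMI in coupled enzyme assay | Input: 15 ng/mL PMI | Medium: HEPES-buffered pH 7.4 with magnesium and detergent | Compound: One concentration, 20 µM, in 1% DMSO | Incubation: Enzyme reaction with compound 20 min at room temperature | Detection: Diaphorase-driven resazurin-to-resorufin fluorescence, excitation 544, emission 590 nm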
Large screens that a line does not name were inactive. Compounds with a hit are over-represented: about 9.8% of the library has one in this group of screens.

CN1CCN(c2ccc([N+](=O)[O-])c(N)c2)CC1	Lmaj promast 52
CC1CC(OP(O)(=S)c2ccc(N(C)C)cc2NC(=O)c2cccs2)CC(C)(C)C1 (stereo not given)	none
CCCCn1c(O)c(C(C)=NCc2cc(OC)cc(OC)c2)c(=O)[nH]c1=O	none
Cc1ccccc1-n1c(O)c(C(c2ccncc2)c2c(O)n(-c3ccccc3C)c(=O)[nH]c2=O)c(=O)[nH]c1=O	none (no result: WT yeast gro inh, PMI activator, Lmaj promast, PMI act hi M6P)
O=C1NC2NC(=O)N([N+](=O)[O-])C2N1 (stereo not given)	none (no result: WT yeast gro inh, PMI activator, Lmaj promast, PMI act hi M6P)
c1cc(CCN2CCCC2)ccn1	none (no result: WT yeast gro inh, PMI activator, Lmaj promast, PMI act hi M6P)
CCOC(=O)c1c(C)n(Cc2ccccc2)c2ccc(O)cc12	none
CC(=O)Nc1ccc(C(=O)OCC(=O)Nc2ccc(Cl)cc2C(=O)c2ccccc2)cc1	none
O=[N+]([O-])c1ccc2nc(N3CCNCC3)ccc2c1	none (no result: Calpain2 inh, WT yeast gro inh, PMI activator, Lmaj promast, PMI act hi M6P)
CCCCn1c(O)c(C(CC)=NCc2cc(OC)cc(OC)c2)c(=O)[nH]c1=O	Lmaj promast 100
COc1ccc(-n2c(O)c(C=NCc3ccc4c(c3)OCO4)c(=O)[nH]c2=O)cc1	none (no result: WT yeast gro inh, PMI activator, Lmaj promast, PMI act hi M6P)
CCOC(=O)C(O)(c1ccc(NC(=S)NC(=O)c2ccc(Cl)cc2Cl)cc1)C(F)(F)F (stereo not given)	Lmaj promast 67
COC(=O)C(O)(c1ccc(NC(=S)NC(=O)c2ccc(Cl)cc2Cl)c(C)c1)C(F)(F)F (stereo not given)	WT yeast gro inh 75
CCC1(C(=O)c2ccccc2)C2c3ccccc3OC(=O)C21C(C)=O (stereo not given)	none (no result: WT yeast gro inh, Rad51 HR inh, PMI activator, Lmaj promast, PMI act hi M6P)
COc1ccc(/C=C2/C(=O)NC(=O)N(c3ccccc3)C2=O)cc1CN1C(=O)c2ccccc2C1=O	none (no result: WT yeast gro inh, PMI activator, Lmaj promast, PMI act hi M6P)
O=C1NC(=O)C(=Cc2cc([N+](=O)[O-])ccc2N2CCCCC2)C(=O)N1	Lmaj promast 97
O=[N+]([O-])c1ccc(N2CCNCC2)c2ncccc12	none (no result: Rad51 HR inh)
CCOC(=O)c1c(NC(=O)C(c2ccccc2)c2ccccc2)sc2c1C1CCN2CC1	Lmaj promast 100
CCc1nnc(NS(=O)(=O)c2ccc(N=Cc3c(O)n(-c4ccc(Cl)cc4)c(=O)[nH]c3=O)cc2)s1	none
O=C(O)CSC(=S)N1CC2CC(C1)c1cccc(=O)n1C2 (stereo not given)	none
N=c1c2c(n(Cc3ccc(Cl)cc3Cl)c3c1CCC3)CCCC2	WT yeast gro inh 70, Lmaj promast 100
c1ccc(CN2CCN(Cc3ccc4c(c3)OCCO4)CC2)cc1	Lmaj promast 80
Nc1cc(N2CCNCC2)ccc1[N+](=O)[O-]	none
Cc1nn(Cc2ccccc2)c(C)c1C(=O)NCc1ccccc1	none
O=C(COC(=O)c1ccc(O)cc1)Nc1ccc(Cl)cc1C(=O)c1ccccc1	WT yeast gro inh 77
COc1ccc(/C=C2/C(=O)NC(=S)N(C3CC3)C2=O)cc1CN1C(=O)c2ccccc2C1=O	PMI act hi M6P 2
COc1ccc(C=C2C(=O)N(C)C(=O)N(C)C2=O)cc1CSc1ccccn1	none (no result: Rad51 HR inh)
O=c1c2ccccc2nc(-c2cccs2)n1-c1ccccc1	none
CCOC(=O)C(O)(c1ccc(NC(=S)NC(=O)c2ccc(Cl)cc2Cl)c(C)c1)C(F)(F)F (stereo not given)	WT yeast gro inh 77
O=c1c2ccccc2nc(-c2ccc(Cl)cc2Cl)n1-c1nccs1	none (no result: Rad51 HR inh)
CN1CCN(c2ccc([N+](=O)[O-])c(N3CCCCC3)c2)CC1	Lmaj promast 94
CC1=C(/C=C/c2ccccc2)CCN(C)C1	Lmaj promast 99
Cc1ccc(C(=O)Nc2ccc(Cl)cc2C(=O)c2ccccc2)cc1	Lmaj promast 99 (no result: Calpain2 inh, WT yeast gro inh, PMI activator, PMI act hi M6P)
CN1C(=O)C(=Cc2c(OCc3cnc(Cl)s3)ccc3ccccc23)C(=O)N(C)C1=O	Lmaj promast 89
CC(=O)N(C)CC#CCN1CCCC(CO)C1 (stereo not given)	none (no result: Calpain2 inh, WT yeast gro inh, PMI activator, Lmaj promast, PMI act hi M6P)
O=[N+]([O-])c1cc(F)c(N2CCCCCC2)cc1N1CCNCC1	Lmaj promast 101
NC(N)=N/N=C/c1cn(-c2ccccc2)nc1-c1cccs1	Lmaj promast 101
Cc1nn(Cc2ccccc2)c(C)c1C=C1C(=O)NC(=O)NC1=O	Lmaj promast 58
O=[N+]([O-])c1ccc(N2CCNCC2)cc1N1CCCCCC1	Lmaj promast 99 (no result: Rad51 HR inh)
O=c1[nH]c(=O)n(-c2ccc(Br)cc2)c(O)c1C=NCCN1CCCCC1	none (no result: WT yeast gro inh, Rad51 HR inh, PMI activator, Lmaj promast, PMI act hi M6P)
